# High-throughput results as filed in PubChem.
# The full list was thinned out, with hits kept by preference.
# S1P3 antagonist = blocks the human S1P3 receptor; Q99500; CHO S1P3 NFAT-BLA reporter, FRET fluorescence, antagonist mode; inhibition, % at 4.98 µM; hit rate 0.27% among 170,000; AID 485;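 active = inhibition above the plate cutoff, the mean inhibition of test wells on that plate plus 3 SD, cut at about 28% in these data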;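 note: cells challenged with S1P at its EC80 of 0.8 µM; blue over green emission ratio from cleaved BLA substrate after 4 h stimulation; 0% = S1P-stimulated wells and 100% = unstimulated DMSO-only wells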
# Mdm2 ligase inh = blocks human Mdm2 ubiquitin ligase activity. signal enhancement, % at 5 µM. cell-based MDM2 ubiquitination luciferase reporter, 2 h; 0 = plate control, 100 = twice control, blank-subtracted. Q00987. hit rate 0.11% among 210,000;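 active = signal enhancement of 30% or more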;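 note: luminescence tracks abundance of the self-degrading MDM2-luciferase fusion protein; higher signal means inhibition of MDM2 E3 ligase activity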
#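 Test system: stable mammalian line carrying autodegrading MDM2–luciferase fusion reporter; quantity: 2000 cells in each well; times: 4 h cell settling then 2 h compound exposure, 37 °C; detection: luminescence with SteadyLite reagent, 15 min at room temperature; evaluation: percent signal gain over controls, blank-subtracted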
# S1P4 antagonist = antagonists of human S1P4 receptor; hit rate 0.26% among 220,000; inhibition, % at 4.98 µM; S1P4-expressing cells, antagonist mode, reporter read-out; AID 1510; in the data active = inhibition above about 29%;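 note: 0% = wells stimulated with agonist and 100% = vehicle wells without agonist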
# Target sequence (O95977 whole entry, looked up): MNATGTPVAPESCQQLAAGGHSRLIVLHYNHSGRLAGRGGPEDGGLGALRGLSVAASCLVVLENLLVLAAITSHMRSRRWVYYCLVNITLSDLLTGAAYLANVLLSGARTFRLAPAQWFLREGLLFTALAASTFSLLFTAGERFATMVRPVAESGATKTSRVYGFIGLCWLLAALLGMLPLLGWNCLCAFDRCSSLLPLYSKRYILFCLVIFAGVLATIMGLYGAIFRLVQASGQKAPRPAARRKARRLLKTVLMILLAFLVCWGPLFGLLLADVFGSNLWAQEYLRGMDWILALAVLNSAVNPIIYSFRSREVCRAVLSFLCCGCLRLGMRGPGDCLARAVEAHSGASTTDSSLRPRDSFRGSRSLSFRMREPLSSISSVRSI
# Lmaj promast = inhibitors of Leishmania major promastigote growth; inhibition, % at 10 µM; Leishmania major promastigotes, resazurin fluorescence viability; hit rate 9% among 200,000; AID 1063; in the data active = inhibition above about 50%;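 note: promastigotes grown with compound for 44 hours at 28 °C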
# S1P4 ag = activates the human S1P4 receptor; activation, % at 4.98 µM; O95977; S1P4-expressing cell line, agonist reporter assay; hit rate 0.35% among 220,000; in the data active = activation above about 11%;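 note: 0% = DMSO vehicle and 100% = reference agonist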
# Active calls of the source: *; . = no result shown.
SMILES,S1P3 antagonist,Mdm2 ligase inh,S1P4 antagonist,Lmaj promast,S1P4 ag
O=C(Oc1coc(CSc2ncccn2)cc1=O)c1cccc([N+](=O)[O-])c1,-3,-5,8,-7,1
COCC(=O)OCC(=O)Nc1cc(C)c(C)cc1[N+](=O)[O-],-2,12,-12,55*,-1
CCc1ccc(-c2nc(CN3CCC(C(=O)N4CCN(c5ccccc5)CC4)CC3)c(C)o2)cc1,3,-3,-3,82*,-3
OC(CNCCc1ccc(C(F)(F)F)cc1)COc1cccc2ccccc12 (stereo unspecified),-21,0,-16,97*,0
Cc1onc(-c2c(F)cccc2Cl)c1C(=O)OCn1nnc2ccccc2c1=O,-47,-1,-26,99*,-4
CC1CCCC(C)N1C(=O)c1cc2ncc(CCCl)cn2n1 (stereo unspecified),2,-21,-7,-9,1
COc1ccc(N(C)C(=O)c2cc3c(s2)-c2c(C)cccc2OC3)c(OC)c1,-11,.,7,.,-1
CCc1ccc(NC(=O)CCNS(=O)(=O)c2cccc3nsnc23)cc1,.,-26,-2,5,-1
COc1cccc(CC2(CO)CCCN(Cc3cc4ccccc4[nH]3)C2)c1 (stereo unspecified),0,-13,-18,74*,0
Cc1cc(Cl)ccc1NC(=S)NCCN1CCOCC1,-14,-5,-20,60*,0
CCN(c1ccc(OCC(=O)OCC(=O)Nc2ccc(F)c(F)c2F)cc1)S(=O)(=O)c1ccccc1,2,-20,-6,47,0
Cc1[nH]c2ccc(F)cc2c1CCN(Cc1ccncc1)C(=S)Nc1cccc(F)c1,4,-5,5,99*,0
COc1ccc(NC(=S)N(CCc2c(C)[nH]c3ccccc23)Cc2cccnc2)cc1,-3,.,-15,100*,1
CCOC(=O)C1(Cc2ccccc2)CCN(CC2CC=CCC2)CC1 (stereo unspecified),-10,13,4,80*,-1
O=C1C=C(Nc2ccccc2)c2ccccc2C1=O,-16,-2,-9,100*,2
Cc1ccnn1CCC(=O)N1CCCC(CCC(=O)N2CCN(c3ccccn3)CC2)C1 (stereo unspecified),-15,3,2,-1,-1
Cc1ccc(C)c(N2CCN(C(=O)c3ccc(Cn4c(=O)[nH]c5ccccc5c4=O)cc3)CC2)c1,22,0,22,98*,0
CCN(CC)C(=O)CSc1nnc2nnc3cc(OC)ccc3n12,-9,-14,15,.,2
CC(=O)Nc1cc(C(=O)NCc2ccco2)ccc1Sc1ccc(Cl)cc1,1,11,-5,92*,-1
Cc1ccc(C(=O)Nc2ccccc2-c2ccccc2)cc1S(=O)(=O)Nc1cccc(C)c1C,.,-8,-2,63*,1
CC(=O)NC1(C(F)(F)F)C(=O)Nc2c1c(=O)[nH]c(=O)n2-c1ccccc1 (stereo unspecified),-5,.,1,.,1
CN1C(=O)NC(c2ccccc2)C2=C1CN(Cc1ccco1)C2=O (stereo unspecified),-8,-22,-17,-8,0
O=C(CCC1CCCCC1)N1CCN(Cc2ccc3c(c2)OCO3)CC1,-28,2,-1,96*,-1
COc1cc2cc(CN(CCc3ccccc3C)C(=S)NCCCN3CCOCC3)c(=O)[nH]c2cc1OC,-2,-12,17,8,0
O=C(NCCN1CCOCC1)c1ccc(-c2ccccc2)cc1,10,-16,7,6,-2
SMILES,S1P3 antagonist,Mdm2 ligase inh,S1P4 antagonist,Lmaj promast,S1P4 ag
NNC(=O)c1ncoc1-c1ccc(Cl)cc1,-1,-6,-6,.,2
COc1cccc(/C=C/C(=O)NCc2ccc(S(N)(=O)=O)cc2)c1,-3,-15,-5,.,3
O=C(Nc1nc(-c2ccc(S(=O)(=O)N3CCCC3)cc2)cs1)c1cccs1,9,-14,-7,100*,1
CCN1CCN(c2cc(C)c3cc(NC(=O)c4ccncc4)ccc3n2)CC1,14,-13,.,65*,.
O=C(CN(c1cccc([N+](=O)[O-])c1)S(=O)(=O)c1ccccc1)NCc1ccccc1,-2,-11,-1,96*,0
O=C(CCCc1nc2ccccc2s1)NCc1ccc(F)cc1,-14,19,-9,0,0
COc1ccc(Nc2nc(OC)nc(N3CCOCC3)n2)cc1,18,-6,9,1,1
COC(=O)C1=C(C)N=c2s/c(=C3\C(=O)Nc4ccccc43)c(=O)n2C1c1ccccc1 (stereo unspecified),-22,-11,-11,26,3
COc1ccc(OCCCC(=O)Nc2nc(-c3ccccn3)cs2)cc1,-22,-3,-1,100*,1
CCOC(=O)C1=C(C)NC(C)=C(C(=O)OCC)C1C(=O)OCC(=O)N1CCc2ccccc2C1,7,-1,-10,6,1
CC1CN(CC(O)COc2ccccc2C(C)(C)C)CC(C)O1 (stereo unspecified),19,-6,2,92*,-1
COc1ccccc1/C=N/N(C(C)=O)c1nc(-c2ccc(F)cc2)cs1,.,-2,-11,2,2
Cc1ccc(-c2nn(-c3ccccc3)c3[nH]c(=O)c(CNCc4ccccc4)cc23)cc1,.,2,-1,97*,1
COc1ccc(S(=O)(=O)N2CCOCC2)cc1NC(=O)CN1CCCC1,10,-9,-38,-2,0
CC(C)(C)C(=O)Nc1nc(C2CCCN2S(=O)(=O)c2ccc(Cl)cc2)cs1 (stereo unspecified),.,-5,4,7,-4
Cn1c(N)c(C(=O)CCl)c(=O)n(Cc2ccccc2)c1=O,-4,.,6,62*,0
CCOc1ccc(CCNC(=O)CN2CCN(Cc3ccccc3C)C2=O)cc1OCC,1,3,-6,-3,-2
O=Nc1ccc(NOC(=O)c2ccccc2Br)cc1,1,-12,-8,73*,0
c1ccc2c(c1)ncn2CCCCOc1ccc2c(c1)CCC2,.,-2,-8,56*,1
COc1cccc(-n2c(SCC(=O)N3c4ccccc4CC3C)nnc2-c2ccco2)c1 (stereo unspecified),.,-3,5,53*,-1
O=C(NCC1CCCO1)c1cc2c(=O)[nH]c3ccccc3c2s1 (stereo unspecified),4,.,5,4,1
O=C(Nc1nnc(-c2ccc(F)cc2)o1)c1cccc([N+](=O)[O-])c1,-14,-1,-15,96*,0
CC1(C)CC(=O)c2cc(C(=O)NCc3ccco3)c(=O)n(-c3ccc(Cl)cc3)c2C1,-8,-20,6,45,0
CSCC(O)Cn1ncc2ccccc2c1=O (stereo unspecified),-11,-8,5,.,0
CC1CCCN(C(=O)C2CCN(CC3CC=CCC3)CC2)C1 (stereo unspecified),-18,-17,1,94*,0
O=c1cc(CN2CCN(c3ccccc3)CC2)c2cc(O)c(-c3ccccc3)cc2o1,19,-3,4,73*,0
O=c1c(Cc2c(F)cccc2Cl)c(O)ccn1CCc1c[nH]c2ccccc12,-12,-17,-1,10,0
